In ChEMBL document CHEMBL1629439, “High-throughput identification of antibacterials against methicillin-resistant Staphylococcus aureus (MRSA) and the transglycosylase” (Bioorg Med Chem, 2010):
Values after ≈ are worked out from the molar mass of the structure shown.

How the values were obtained:
Staphylococcus aureus [1] = assay: Antimicrobial activity against methicillin-resistant Staphylococcus aureus ATCC 33592 after 18 to 24 hrs by alamar blue assay; type: functional; details: Staphylococcus aureus, ATCC 33592; read-out: MIC
Summary of the method: (§1)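 Broth microdilution per NCCLS standard, Mueller-Hinton broth, 8-point twofold dilutions; exponentially growing cells at 5 10^5 cells/ml with compound, 18–24 h at 37 C; 20% Alamar blue added, fluorescence read; MIC90 taken as lowest concentration preventing at least 90% growth.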

Escherichia coli = assay: Antimicrobial activity against Escherichia coli ATCC […] after 18 to 24 hrs by alamar blue assay; type: functional; details: Escherichia coli; read-out: MIC
Summary of the method: (§2)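 Broth microdilution per NCCLS in Mueller-Hinton broth, 8-point twofold dilutions, 384-well format. Exponential-phase cells at 5 × 10^5 cells/ml incubated with compound 18–24 h at 37 °C, then 20% Alamar blue added and fluorescence read. MIC90 taken as the lowest concentration preventing at least 90% bacterial growth.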

[2] = Inhibition of transglycosylase assessed as inhibition of NBD- labelled lipid II polymerization at 100 uM
Summary of the method: (§3)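 100 µM NBD-labelled lipid II incubated 30 min with full-length PBP (EC, SA or Mtb) and 10 ng/µl N-acetylmuramidase in 50 mM Tris-HCl pH 8.0, 10 mM MgCl2, 0.1% Triton X-100, 10% DMSO, 15% MeOH. Supernatant run on anion-exchange HPLC with 20 mM–0.5 M ammonium acetate gradient. Inhibition calculated from substrate peak-area percentage. IC50 determined. S. aureus strains share one SA enzyme.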

[3] = system: Stenotrophomonas maltophilia; assay: Antimicrobial activity against Stenotrophomonas maltophilia ATCC 13637 after 18 to 24 hrs by alamar blue assay; type: functional; details: Stenotrophomonas maltophilia, ATCC 13637; read-out: MIC; summary of the method: as §2
Staphylococcus aureus [4] = assay: Antimicrobial activity against Staphylococcus aureus ATCC 29213 after 18 to 24 hrs by alamar blue assay
[5] = Displacement of fluorescein-labeled moenomycin from transglycosylase at 100 uM after 30 mins by fluorescence anisotropy binding assay
Acinetobacter baumannii = assay: Antimicrobial activity against Acinetobacter baumannii ATCC 49139 after 18 to 24 hrs by alamar blue assay; type: functional; details: Acinetobacter baumannii, ATCC 49139; read-out: MIC; summary of the method: as §2
Staphylococcus aureus [6] = assay: Antimicrobial activity against methicillin-resistant Staphylococcus aureus isolate NTUH4722 after 18 to 24 hrs by alamar blue assay; type: functional; summary of the method: as §1
Bacillus subtilis = assay: Antimicrobial activity against Bacillus subtilis ATCC 23857 after 18 to 24 hrs by alamar blue assay; type: functional; summary of the method: as §2
Staphylococcus aureus [7] = assay: Antimicrobial activity against oxacillin- and methicillin-resistant Staphylococcus aureus isolate Sa-OXA-R2 after 18 to 24 hrs by alamar blue assay; type: functional; summary of the method: as §1
[8] = system: Mycolicibacterium smegmatis; assay: Antimicrobial activity against Mycobacterium smegmatis BCRC 11565 after 18 to 24 hrs by alamar blue assay; type: functional; details: Mycolicibacterium smegmatis, BCRC 11565; read-out: MIC; summary of the method: as §2
Pseudomonas aeruginosa = assay: Antimicrobial activity against Pseudomonas aeruginosa ATCC 25619 after 18 to 24 hrs by alamar blue assay; type: functional; details: Pseudomonas aeruginosa, ATCC 25619; read-out: MIC; summary of the method: as §2
Serratia marcescens = assay: Antimicrobial activity against Serratia marcescens ATCC 14756 after 18 to 24 hrs by alamar blue assay; type: functional; details: Serratia marcescens, ATCC 14756; read-out: MIC; summary of the method: as §2
[9] = Inhibition of transglycosylase assessed as inhibition of NBD- labelled lipid II polymerization; summary of the method: as §3

Row | SMILES | MIC (Staphylococcus aureus [1]) | MIC (Escherichia coli) | inhibition [2] | MIC [3] | MIC (Staphylococcus aureus [4]) | inhibition [5] | MIC (Acinetobacter baumannii) | MIC (Staphylococcus aureus [6]) | MIC (Bacillus subtilis) | MIC (Staphylococcus aureus [7]) | MIC [8] | MIC (Pseudomonas aeruginosa) | MIC (Serratia marcescens) | IC90 [9]
1 | O=C(Nc1ccc(Cl)c(Cl)c1)c1cc(Cl)ccc1NS(=O)(=O)c1ccc(Cl)cc1 | 0.25 µg/mL (≈ 0.51 µM) | > 256 µg/mL | 0% | > 256 µg/mL | 0.25 µg/mL (≈ 0.51 µM) | 98% | > 256 µg/mL | 0.25 µg/mL (≈ 0.51 µM) | < 0.03 µg/mL | 0.25 µg/mL (≈ 0.51 µM) | > 64 µg/mL | > 256 µg/mL | > 256 µg/mL | 
2 | Cc1ccc(OC(=O)c2cc(-c3ccc(C)c(C)c3)on2)c(C)c1 |  |  | 0% |  |  | 95% |  |  |  |  |  |  |  | 
3 | Cc1ccc(-c2cc(C(=O)Oc3cccc(C)c3)no2)cc1 |  |  | 0% |  |  | 96% |  |  |  |  |  |  |  | 
4 | CCN(CC)c1cc(C)c2cc(NC(=O)c3ccc([N+](=O)[O-])o3)ccc2n1 | > 4 µg/mL | 256 µg/mL (≈ 695 µM) | 0% | 32 µg/mL (≈ 86.9 µM) | 2 µg/mL (≈ 5.43 µM) | 90% | 12 µg/mL (≈ 32.6 µM) | > 4 µg/mL | 0.06 µg/mL (≈ 0.163 µM) | > 4 µg/mL | 0.5 µg/mL (≈ 1.36 µM) | 128 µg/mL (≈ 347 µM) | 32 µg/mL (≈ 86.9 µM) | 
5 | Cc1c(CCC(=O)O)c(=O)oc2c(C)c3occ(-c4ccc(Cl)cc4)c3cc12 | 1.25 µg/mL (≈ 3.15 µM) | > 256 µg/mL | 0% | > 256 µg/mL | 2.5 µg/mL (≈ 6.3 µM) | 97% | > 256 µg/mL | 2.5 µg/mL (≈ 6.3 µM) | > 64 µg/mL | 2.5 µg/mL (≈ 6.3 µM) | 1 µg/mL (≈ 2.52 µM) | > 256 µg/mL | > 256 µg/mL | 
6 | O=C(Nc1cccc2cccnc12)c1ccc([N+](=O)[O-])o1 | 2 µg/mL (≈ 7.06 µM) | 256 µg/mL (≈ 904 µM) | 0% | 32 µg/mL (≈ 113 µM) | 2 µg/mL (≈ 7.06 µM) | 90% | 12 µg/mL (≈ 42.4 µM) | 2 µg/mL (≈ 7.06 µM) | 0.06 µg/mL (≈ 0.212 µM) | 2 µg/mL (≈ 7.06 µM) | 0.5 µg/mL (≈ 1.77 µM) | 128 µg/mL (≈ 452 µM) | 32 µg/mL (≈ 113 µM) | 
7 | C(=C\c1nc([P+](c2ccccc2)(c2ccccc2)c2ccccc2)c(N2CCCCCC2)o1)/c1ccccc1 |  |  | 0% |  |  | 97% |  |  |  |  |  |  |  | 
8 | Cc1ccc(C)c(C(=O)c2cc(NC(=O)c3cc(Br)cc(Br)c3O)ccc2Oc2ccc(Cl)cc2)c1 | 32 µg/mL (≈ 50.8 µM) | 8 µg/mL (≈ 12.7 µM) |  | 16 µg/mL (≈ 25.4 µM) | 8 µg/mL (≈ 12.7 µM) |  | 16 µg/mL (≈ 25.4 µM) | ≤ 0.03 µg/mL | < 0.03 µg/mL | ≤ 0.03 µg/mL | 0.5 µg/mL (≈ 0.794 µM) | 16 µg/mL (≈ 25.4 µM) | 16 µg/mL (≈ 25.4 µM) | > 100 µM
9 | O=C(Nc1ccc(Oc2cc3ccccc3cc2Cl)c(Cl)c1)c1cc(Br)cc(Br)c1O | 4 µg/mL (≈ 6.87 µM) | 8 µg/mL (≈ 13.7 µM) |  | 16 µg/mL (≈ 27.5 µM) | 4 µg/mL (≈ 6.87 µM) |  | 16 µg/mL (≈ 27.5 µM) | ≤ 0.03 µg/mL | < 0.03 µg/mL | ≤ 0.03 µg/mL | 0.5 µg/mL (≈ 0.859 µM) | 16 µg/mL (≈ 27.5 µM) | 16 µg/mL (≈ 27.5 µM) | 100 µM
10 | Cc1ccc(C(C)C)cc1Oc1ccc(Cl)cc1NC(=O)c1cc(Cl)cc(Br)c1O | 0.5 µg/mL (≈ 0.982 µM) | 8 µg/mL (≈ 15.7 µM) |  | 16 µg/mL (≈ 31.4 µM) | 1 µg/mL (≈ 1.96 µM) |  | 16 µg/mL (≈ 31.4 µM) | ≤ 0.03 µg/mL | < 0.03 µg/mL | ≤ 0.03 µg/mL | 0.5 µg/mL (≈ 0.982 µM) | 16 µg/mL (≈ 31.4 µM) | 16 µg/mL (≈ 31.4 µM) | 50 µM
11 | CCn1cc(C(=O)O)c(=O)c2cc(F)c(N3CCN(C(=O)c4cccc(C)c4)CC3)cc21 |  |  | 0% |  |  | 93% |  |  |  |  |  |  |  | 
12 | O=C(Nc1ccc(Oc2ccc(Cl)cc2)c(Cl)c1)c1cc(Br)cc(Br)c1O | 0.25 µg/mL (≈ 0.47 µM) | 8 µg/mL (≈ 15 µM) |  | 16 µg/mL (≈ 30.1 µM) | 0.5 µg/mL (≈ 0.94 µM) |  | 16 µg/mL (≈ 30.1 µM) | 0.25 µg/mL (≈ 0.47 µM) | < 0.03 µg/mL | 0.5 µg/mL (≈ 0.94 µM) | 0.5 µg/mL (≈ 0.94 µM) | 16 µg/mL (≈ 30.1 µM) | 16 µg/mL (≈ 30.1 µM) | 100 µM
13 | O=C(c1ccc(Cl)cc1)c1cc(NC(=O)c2cc(Br)cc(Br)c2O)ccc1Br | ≤ 2 µg/mL | 8 µg/mL (≈ 13.6 µM) |  | 16 µg/mL (≈ 27.2 µM) | ≤ 2 µg/mL |  | 16 µg/mL (≈ 27.2 µM) | ≤ 0.03 µg/mL | < 0.03 µg/mL | ≤ 0.03 µg/mL | 0.5 µg/mL (≈ 0.85 µM) | 16 µg/mL (≈ 27.2 µM) | 16 µg/mL (≈ 27.2 µM) | 100 µM
14 | O=C(Nc1ccc(Oc2ccc(Cl)c3cccnc23)c(Br)c1)c1cc(Br)cc(Br)c1O | 16 µg/mL (≈ 25.5 µM) | 8 µg/mL (≈ 12.7 µM) |  | 16 µg/mL (≈ 25.5 µM) | 32 µg/mL (≈ 51 µM) |  | 16 µg/mL (≈ 25.5 µM) | ≤ 0.03 µg/mL | < 0.03 µg/mL | ≤ 0.03 µg/mL | 0.5 µg/mL (≈ 0.797 µM) | 16 µg/mL (≈ 25.5 µM) | 16 µg/mL (≈ 25.5 µM) | 50 µM
15 | O=C(Nc1ccc(C(F)(F)F)cc1)N1CCN(c2nc(CCc3ccccc3)nc3sc4c(c23)CCCC4)CC1 |  |  | 0% |  |  | 90% |  |  |  |  |  |  |  | 
16 | O=C(Nc1cc(Cl)ccc1Oc1ccc(Cl)c2ccccc12)c1cc(I)cc(I)c1O | ≤ 2 µg/mL | 8 µg/mL (≈ 11.8 µM) |  | 16 µg/mL (≈ 23.7 µM) | 4 µg/mL (≈ 5.92 µM) |  | 16 µg/mL (≈ 23.7 µM) | ≤ 0.03 µg/mL | < 0.03 µg/mL | ≤ 0.03 µg/mL | 0.5 µg/mL (≈ 0.74 µM) | 16 µg/mL (≈ 23.7 µM) | 16 µg/mL (≈ 23.7 µM) | 50 µM
17 | O=C(Nc1cc(Cl)cc(C(=O)c2ccccc2)c1Cl)c1cc(Br)cc(Br)c1O | 8 µg/mL (≈ 14.7 µM) | 8 µg/mL (≈ 14.7 µM) |  | 16 µg/mL (≈ 29.4 µM) | 1 µg/mL (≈ 1.84 µM) |  | 16 µg/mL (≈ 29.4 µM) | 4 µg/mL (≈ 7.35 µM) | < 0.03 µg/mL | 4 µg/mL (≈ 7.35 µM) | 0.5 µg/mL (≈ 0.919 µM) | 16 µg/mL (≈ 29.4 µM) | 16 µg/mL (≈ 29.4 µM) | 100 µM
18 | Cc1ccc(Nc2nc3nonc3nc2Nc2cccc(C(F)(F)F)c2)cc1Cl |  |  | 0% |  |  | 90% |  |  |  |  |  |  |  | 
19 | O=C(c1ccc(Cl)cc1)c1cc(NC(=O)c2cc(I)cc(I)c2O)ccc1Cl | 4 µg/mL (≈ 6.27 µM) | 8 µg/mL (≈ 12.5 µM) |  | 16 µg/mL (≈ 25.1 µM) | ≤ 2 µg/mL |  | 16 µg/mL (≈ 25.1 µM) | ≤ 0.03 µg/mL | < 0.03 µg/mL | ≤ 0.03 µg/mL | 0.5 µg/mL (≈ 0.784 µM) | 16 µg/mL (≈ 25.1 µM) | 16 µg/mL (≈ 25.1 µM) | 100 µM
